{"source": "ChEMBL document CHEMBL2029285", "about": "“Structure-based design of novel class II c-Met inhibitors: 1. Identification of pyrazolone-based derivatives” (J Med Chem, 2012)", "key": {"[1]": {"target": "T1, Hepatocyte growth factor receptor (Homo sapiens, UniProt P08581)", "assay": "Inhibition of recombinant c-met-mediated gastrin phosphorylation by HTRF assay"}, "[2]": {"target": "T1, Hepatocyte growth factor receptor", "assay": "Inhibition of HGF-mediated c-met autophosphorylation in serum-starved human PC3 cells after 1 hr by electrochemiluminescent immunoassay", "type": "cell-based, PC-3"}, "[3]": {"target": "Vascular endothelial growth factor receptor 2 (Homo sapiens, UniProt P35968)", "assay": "Inhibition of VEGFR2"}, "[4]": {"target": "Insulin-like growth factor 1 receptor (Homo sapiens) (UniProt P08069)", "assay": "Inhibition of IGF1R"}, "[5]": {"assay": "Clearance in Sprague-Dawley rat at 2 mg/kg, iv", "type": "ADME, organism-based", "design": "dose 2 mg/kg, route intravenous", "conditions": "in vivo", "summary_of_the_method": "(§1)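 Male Sprague-Dawley rats, 3 animals per study, given 2 mg/kg iv as a solution in DMSO. Clearance, steady-state volume and half-life were derived from plasma pharmacokinetics.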"}, "[6]": {"assay": "Volume of distribution at steady-state in Sprague-Dawley rat at 2 mg/kg, iv", "type": "ADME, organism-based", "design": "dose 2 mg/kg, route intravenous", "conditions": "in vivo, read-out: Vdss", "summary_of_the_method": "as §1"}, "[7]": {"assay": "Elimination half life in Sprague-Dawley rat at 2 mg/kg, iv", "type": "ADME, organism-based", "design": "dose 2 mg/kg, route intravenous", "conditions": "in vivo, read-out: beta t1/2 (converted)", "summary_of_the_method": "as §1"}, "[8]": {"assay": "Oral bioavailability in Sprague-Dawley rat at 5 mg/kg", "type": "ADME, organism-based", "conditions": "in vivo", "summary_of_the_method": "(§2)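 Male Sprague-Dawley rats, 3 animals per study, dosed orally at 5 mg/kg as a suspension in 1% Tween 80, 99% OraPlus.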"}, "[9]": {"assay": "AUC in Sprague-Dawley rat at 5 mg/kg, po", "type": "ADME, organism-based", "design": "dose 5 mg/kg, route oral", "conditions": "plasma", "summary_of_the_method": "as §2"}, "Mus musculus [10]": {"test_system": "Mus musculus", "assay": "Inhibition of HGF-mediated c-met autophosphorylation in po dosed Balb/c mouse liver compound administered 2 hrs before and measured after 5 mins of HGF stimulation by electrochemiluminescent assay", "type": "functional", "summary_of_the_method": "(§3)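 Balb/c mice were gavaged at 10, 30 or 100 mg/kg. At 2 h postdose, human HGF was injected iv and livers were harvested 5 min later. Phospho-c-Met was quantified by electrochemiluminescent assay and compared with vehicle + HGF. Mean ± SD, n = 3. Terminal plasma concentrations were measured.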"}, "Mus musculus [11]": {"test_system": "Mus musculus", "assay": "Inhibition of HGF-mediated c-met autophosphorylation in Balb/c mouse liver at 10 mg/kg, po administered 2 hrs before and measured after 5 mins of HGF stimulation by electrochemiluminescent assay", "type": "functional", "summary_of_the_method": "as §3"}}}
{"smiles": "COc1ccc2c(OCc3nnc4ccc(-c5cc(F)c(F)c(F)c5)cn34)ccnc2c1", "values": [{"measurement": "Ki", "setting": "[1]", "result": 4.8, "unit": "nM"}]}
{"smiles": "COc1cc2nccc(Oc3ccc(N(C)C(=O)c4c(C)n(C)n(-c5ccccc5)c4=O)cc3F)c2cc1OC", "values": [{"measurement": "Ki", "setting": "[1]", "result": "> 20000", "unit": "nM"}, {"measurement": "IC50", "setting": "[2]", "result": "> 20000", "unit": "nM"}]}
{"smiles": "COc1cc2nccc(Oc3ccc(NC(=O)c4c(C)n(C)n(-c5ccccc5)c4=O)cc3F)c2cc1OC", "values": [{"measurement": "INH", "setting": "[3]", "result": 6.2, "unit": "nM"}, {"measurement": "INH", "setting": "[4]", "result": 65, "unit": "nM"}, {"measurement": "clearance", "setting": "[5]", "result": 0.583, "unit": "mL/min/kg"}, {"measurement": "Vd", "setting": "[6]", "result": 0.242, "unit": "L/kg"}, {"measurement": "half-life", "setting": "[7]", "result": 4.6, "unit": "h"}, {"measurement": "bioavailability", "setting": "[8]", "result": 94, "unit": "%"}, {"measurement": "AUC", "setting": "[9]", "result": 258, "unit": "µM·h"}, {"measurement": "ED90", "setting": "Mus musculus [10]", "result": "< 30", "unit": "mg/kg"}, {"measurement": "inhibition", "setting": "Mus musculus [10]", "result": "Dose-dependent effect"}, {"measurement": "inhibition in vivo at 10 mg/kg", "setting": "Mus musculus [11]", "result": 85, "unit": "%"}]}
{"smiles": "COc1cc2nccc(Oc3ccc(NC(=O)N4CCN(c5ccccc5)C4=O)cc3F)c2cc1OC", "values": [{"measurement": "Ki", "setting": "[1]", "result": 1.7, "unit": "nM"}, {"measurement": "IC50", "setting": "[2]", "result": 53, "unit": "nM"}]}
{"smiles": "COc1cc2nccc(Oc3ccc(NC(=S)NC(=O)Cc4ccccc4)cc3F)c2cc1OC", "values": [{"measurement": "Ki", "setting": "[3]", "result": 103, "unit": "nM"}]}
